Screening data deposited in PubChem by Sanford-Burnham Center for Chemical Genomics.
Compounds with a hit are over-represented: about 2.3% of the library has one in this group of screens.
Scp-1 inhibitor = inhibitors of human Scp-1 phosphatase; hit rate 0.88% among 340,000; Recombinant Scp1, phosphopeptide, malachite green phosphate absorbance; inhibition, % at 20 µM;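 active = inhibition above about 50% at 20 µM, limit read from the data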
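Incubation: 45 min enzyme reaction at room temperature / System: truncated SCP-1 phosphatase (76-261aa) / Reagent: Phospho 17-mer peptide substrate / Buffer or medium: Acidic Tris acetate buffer with magnesium and detergent / Signal: absorbance at 630 nm / Doses: one concentration, 20 µM, with 1.0% DMSO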
STEP inh = inhibitors of human striatal-enriched phosphatase STEP; inhibition, % at 20 µM; AID 588621; hit rate 0.25% among 360,000; P54829; recombinant STEP, OMFP fluorogenic substrate, fluorescence;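 active = inhibition at 20 µM, scaled per plate between control wells, above about 37%, limit read from the data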
Target sequence (P54829 whole entry, looked up): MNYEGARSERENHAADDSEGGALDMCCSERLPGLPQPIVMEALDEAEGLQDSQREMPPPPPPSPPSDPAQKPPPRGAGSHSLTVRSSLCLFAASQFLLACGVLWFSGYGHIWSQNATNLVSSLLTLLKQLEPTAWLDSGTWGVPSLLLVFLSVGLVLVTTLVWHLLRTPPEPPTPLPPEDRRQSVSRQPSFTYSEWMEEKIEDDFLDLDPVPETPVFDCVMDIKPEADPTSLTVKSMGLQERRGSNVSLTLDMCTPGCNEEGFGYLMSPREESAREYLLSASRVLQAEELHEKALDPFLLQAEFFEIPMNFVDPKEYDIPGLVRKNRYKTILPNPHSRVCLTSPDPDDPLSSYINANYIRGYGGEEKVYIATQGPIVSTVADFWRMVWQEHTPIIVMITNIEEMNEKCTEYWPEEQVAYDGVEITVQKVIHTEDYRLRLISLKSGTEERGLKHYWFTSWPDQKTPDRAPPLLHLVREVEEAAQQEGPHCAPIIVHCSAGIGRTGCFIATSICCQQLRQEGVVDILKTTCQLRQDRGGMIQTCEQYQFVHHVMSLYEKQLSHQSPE
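Measure: Control-normalized % inhibition with plate pattern correction | Test system: STEP phosphatase, cell-free reaction | Medium: pH 6.0 Bis-Tris with DTT and Tween 20 | Technique: Fluorescence, 480/540 nm | Times: Reaction 20 min, ambient temperature | Doses: Single compound dose of 20 µM, 1% DMSO final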
DNMT1 inh = inhibitors of human DNMT1 | P26358 | DNMT1 molecular beacon, Hinp1I cleavage, fluorescence | inhibition (reported as % activation of signal), % at 10 µM | hit rate 0.83% among 360,000 | AID 588458; in the data active = inhibition above about 50%
SUMO1 PPI mod = alters human SUMO1 binding to SIM partners; P63165; inhibition, % at 20 µM; SUMO1 binding to a labelled peptide, TR-FRET, 1 h; hit rate 0.33% among 360,000; in the data active = inhibition above about 37%
Target sequence (P63165 whole entry, looked up): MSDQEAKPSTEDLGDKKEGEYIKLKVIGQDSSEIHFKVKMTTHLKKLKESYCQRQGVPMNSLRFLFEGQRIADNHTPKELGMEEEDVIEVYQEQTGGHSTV
LMPTP block = blocks human LMPTP phosphatase | inhibition, % at 20 µM | hit rate 0.22% among 360,000 | AID 651560 | recombinant LMPTP-A, OMFP fluorogenic substrate, fluorescence intensity | P24666;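 active = compounds that cut the enzyme signal by at least half of the control window in the single-dose screen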
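Test system: LMPTP-A phosphatase enzyme; input: 0.625 nM LMPTP-A final; reagent: OMFP substrate, 400 µM final; compound dosing: 20 µM single dose, 3% DMSO; incubation: 50 min dark incubation at room temperature; measured by: endpoint fluorescence intensity from OMFP dephosphorylation; measure: % inhibition relative to no-enzyme and uninhibited control wells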
NadD block = inhibitors of Staphylococcus aureus NadD | purified NadD enzyme, colorimetric absorbance read-out | hit rate 0.78% among 360,000 | inhibition, % at 20 µM; in the data active = inhibition above about 26%
Scp1 confirm = confirmation of human Scp-1 phosphatase inhibitors; shares compounds with Scp-1 inhibitor; recombinant SCP-1 catalytic domain, phosphate release, malachite green absorbance; inhibition, % at 20 µM; hit rate 61% among 2,500; AID 540281
Scp-1 MG ctr = colorimetric interference in Scp-1 counter-screen; AID 540313; apparent inhibition (interference), % at 20 µM; Colorimetric interference counterscreen, malachite green absorbance 630 nm; 2,500 tested, under 10 active; shares compounds with Scp-1 inhibitor;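 also: compounds added after enzyme reaction finished so only phosphate colour detection is probed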
Scp1 DSF = binds human Scp-1, shifting its melting temperature. AID 540329. hit rate 25% among 1,500. thermal shift relative to vanadate control, % at 40 µM. Recombinant SCP1, Sypro Orange thermal shift Tm. shares compounds with Scp-1 inhibitor;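 active = substances whose mean melting-temperature shift, as a percentage of the reference inhibitor's shift, reaches about 5.3%, limit read from the data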
A number is an active result; – = inactive; · = no result given.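 The calls were made as follows, unless noted: active = inhibition of at least 30% at 20 µM; inactive = the rest.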

SMILES | Scp-1 inhibitor | STEP inh | DNMT1 inh | SUMO1 PPI mod | LMPTP block | NadD block | Scp1 confirm | Scp-1 MG ctr | Scp1 DSF
NC(=O)c1ccc(NC(=O)COC(=O)CCC2CCCCC2)cc1 | – | – | – | – | – | – | · | · | ·
CC(C)(C)OC(=O)NCCCCCc1cn(CC(=O)NCCCCCCCCCCC(=O)N2CCN(C(=O)OC(C)(C)C)CC2)nn1 | 61 | – | – | – | – | – | – | – | ·
O=C(Cc1ccc([N+](=O)[O-])cc1)NCC1CCCO1 (centres undefined) | – | – | – | – | – | – | · | · | ·
CC(C)(C)OC(=O)n1cc(C(=O)c2ccccc2O)cn1 | – | – | – | – | – | – | · | · | ·
CCOc1ccc(/C=C2\SC(=S)N(CCC(=O)Nc3ccc(C(=O)O)cc3)C2=O)cc1 | 87.7 | 45.1 | 62.3 | – | 66.5 | – | 60.1 | – | –
O=C(CCC1CC(=O)Nc2ccccc21)NCc1ccc(F)cc1 (centres undefined) | – | – | – | – | – | – | – | – | ·
O=C(N/N=C/c1cccc(OC2CSC2)c1)c1ccccc1O | 95.6 | – | – | – | – | – | 59.0 | – | –
Cn1cnnc1SCC(=O)Nc1ccc(N2CCCCC2)cc1 | – | – | – | – | – | – | · | · | ·
Cc1c(CC(=O)N[C@@H](CCCNC(N)=O)C(=O)O)c(=O)oc2cc3oc4c(c3cc12)CCCC4 | · | – | – | – | – | – | · | · | ·
COc1ccc(OC)c(/C=N/N2CCN(c3ccc(Cl)cc3)CC2)c1 | – | – | – | – | – | – | · | · | ·
Nc1nc(-c2ccccc2)c(-c2ccc([N+](=O)[O-])cc2)s1 | – | – | – | – | – | – | · | · | ·
O=C(Nc1nc(-c2ccco2)c(-c2ccco2)s1)C1CC(=O)N(c2ccc3c(c2)OCCO3)C1 (centres undefined) | 82 | – | 72 | – | – | 72 | 57 | – | 13
CC(C)C[C@H]1CN(CCCC[C@@H]2CNC(=O)C(=O)N2CC2CCCCC2)C(=O)C(=O)N1CCC1CCCCC1 | · | · | · | – | – | – | · | · | ·
COc1ccc(S(=O)(=O)N(C)C[C@H]2Oc3cc(Br)ccc3S(=O)(=O)N([C@H](C)CO)C[C@H]2C)cc1 | · | – | – | – | – | – | · | · | ·
CC1(C)CC[C@]2(C(=O)O)CC[C@]3(C)C(=CCC4[C@@]5(C)CC[C@H](O)C(C)(C)C5CC[C@]43C)C2C1 (some centres undefined) | 56.4 | · | 77.8 | – | – | – | – | – | ·
CCN(CC)CCN(Cc1cc2ccc(C)cc2[nH]c1=O)C(=O)Nc1ccc(Cl)cc1 | – | – | – | – | – | – | · | · | ·
O=C(Nc1ccc(Cl)c(-c2nc3ccccc3[nH]2)c1)c1ccc2c(c1)OCO2 | – | – | – | – | – | – | · | · | ·
O=C(COC(=O)c1cncc(Br)c1)Nc1nnc(-c2ccccc2)o1 | 60 | – | – | – | – | – | 71 | – | 6.1
Cc1ccc(S(=O)(=O)CCC(=O)N2CCN(c3ccc([N+](=O)[O-])cc3)CC2)cc1 | 59 | – | – | – | – | – | – | – | ·
Cc1cc(C(=O)N/N=C/c2ccc(-c3ccccc3Cl)o2)n[nH]1 | 60 | – | – | – | – | – | 58 | – | –
Cc1ccc(C2/C(=C(/O)c3ccccc3)C(=O)C(=O)N2CCN2CCOCC2)o1 (centres undefined) | – | – | – | – | – | – | · | · | ·
Cc1ccnc(NS(=O)(=O)c2ccc(NS(=O)(=O)c3cc(Cl)ccc3Cl)cc2)n1 | – | – | – | – | – | – | · | · | ·
CCC(=O)Nc1ccc(NC(=O)CSc2nnc(-c3ccco3)n2CC)cc1 | – | – | – | – | – | – | · | · | ·
Cc1cc(C)n(-c2ccc(Oc3ccccc3)c(S(=O)(=O)O)c2)n1 | 64.8 | – | – | – | – | – | 46.9 | – | –
Cc1cc2c(cc1C)-n1nnnc1C(N1CCN(C(=O)OCc3ccccc3)CC1)C(=O)N2 (centres undefined) | · | · | · | – | – | · | · | · | ·
SMILES | Scp-1 inhibitor | STEP inh | DNMT1 inh | SUMO1 PPI mod | LMPTP block | NadD block | Scp1 confirm | Scp-1 MG ctr | Scp1 DSF
CC(=O)Nc1ccc(S(=O)(=O)NCCN2CCNC2=O)cc1Cl | – | – | – | – | – | – | – | – | ·
Nc1c(C(=O)O)ccc2c1C(=O)c1ccccc1C2=O | – | – | – | – | – | – | · | · | ·
Cc1cc(Cl)ccc1OCC(=O)N[C@@H](Cc1ccccc1)c1nc2ccccc2[nH]1 | 86 | – | – | – | – | – | 36 | – | –
Cc1cccc(C(=O)Oc2ccc(/C=N/NC(=O)Cc3ccc([N+](=O)[O-])cc3)cc2)c1 | 52 | – | – | – | – | – | 36 | – | –
O=C(Nc1nnc(SCc2c(Cl)cccc2Cl)s1)C1CC(=O)N(c2ccc3c(c2)OCCO3)C1 (centres undefined) | 67 | – | – | – | – | – | 66 | – | –
COc1cccc(C(NC(C)=O)c2nc(-c3cccc(C(C)C)c3)cs2)c1 (centres undefined) | · | – | – | – | – | – | · | · | ·
O=C(COC(=O)COc1ccc(Br)cc1)Nc1cccnc1Cl | 58.2 | – | – | – | – | – | – | – | ·
Cc1ccc(NC(=O)CN2C(=O)S/C(=C\c3cc(Cl)c(OCC(=O)O)c(Cl)c3)C2=O)cc1 | 89.5 | 98.1 | – | – | 84.8 | 27.8 | 57.4 | – | –
COc1cc(/C=N/NC(=O)c2cc(-c3ccc4c(c3)OCO4)n[nH]2)ccc1O | – | – | – | – | – | – | · | · | ·
CC(Sc1nnc(C2CC2)n1C1CC1)C(=O)NC1(C#N)CCCCC1 (centres undefined) | – | – | – | – | – | – | · | · | ·
COCCOC(=O)c1[nH]c2c(c1C)C(=O)CC(c1ccc(F)cc1)C2 (centres undefined) | – | – | – | – | – | – | · | · | ·
O=C(Nc1ccc2oc(=O)ccc2c1)c1ccccc1[N+](=O)[O-] | – | – | – | – | – | – | · | · | ·
Cc1ccc2nc(SCC(=O)Nc3ccc(C)c(Cl)c3)nc(=O)n2c1 | – | – | – | – | – | – | · | · | ·
Cc1[nH]c2ccccc2c1C(=O)CNc1nccs1 | 96 | – | – | – | – | – | – | – | ·
O=Cc1ccc(OCc2cccc(C(F)(F)F)c2)cc1O | 62 | – | – | – | – | – | – | – | ·
COc1ccc(NC(=O)c2ccc(NC(=O)CN3CCC(C(N)=O)CC3)cc2)cc1 | – | – | – | – | – | – | · | · | ·
CC(=O)c1ccc(S(=O)(=O)Oc2ccc(C(=O)O)cc2Cl)cc1 | 53.0 | – | – | – | – | – | – | – | ·
CCOC(=O)C1CCCN(C(=O)c2ccc(Cn3c(=S)[nH]c4cc(C(=O)OC)ccc4c3=O)cc2)C1 (centres undefined) | 59.6 | – | – | – | – | – | 31.4 | – | –
